Assay results of several laboratories.
Effect on: cell growth or viability

Compound	cell line	test	setting	endpoint	value
CCOP(=O)(OCC)[C@@H]1C[C@@H](n2cc(Cn3cc(C)c(=O)[nH]c3=O)nn2)ON1C (racemic)	human T-lymphocyte		72 h	CC50	> 250 µM
COc1cc2c(cc1O)[C@@H](Cc1ccc(O)cc1)[N+](C)(C)CC2	Huh-7	MTT		CC50	> 318 µM
CCOP(=O)(OCC)[C@@H]1C[C@H](n2cc(Cn3ccc(=O)[nH]c3=O)nn2)ON1C (racemic)	human T-lymphocyte		72 h	CC50	> 250 µM
N[C@@H](CC(=O)N1CCN(C(c2ccc(F)cc2)c2ccc(F)cc2)CC1)C(=O)N1Cc2ccccc2C1	HEK-293T	ATP luminescence	60 µM	viability	41%
NC1CCC(CC2CCC(NC(=O)c3cc4[nH]ccc4cc3Cl)CC2)CC1 (stereo not drawn)	HEK-293T		100 µM, 24 h	viability	< 50%
CC[C@@H](C)[C@H](N)C(=O)N1Cc2ccccc2C1	HEK-293T	ATP luminescence	60 µM	viability	73%
O=C(NCCc1c[nH]c2ccc(F)cc12)c1cc2[nH]ccc2cc1Cl	HEK-293T		100 µM, 24 h	viability	< 50%
CCCCCCn1c(-c2cccc(Cl)c2)n[nH]c1=S	HepG2	resazurin	100 µM, 24 h	viability	75%
COc1ccc2c(c1)c1c(n2CO)CN2CCc3cc(OC)c(OCc4ccc(F)cc4)cc3C2C1 (stereo not drawn)	HepG2		10 µM, 24 h	viability	104%
COc1ccc(CCN2CCC(Nc3nc4ccccc4n3Cc3ccc(F)cc3)CC2)cc1	HepG2	resazurin	50 µM, 24 h	viability	20%
CCOP(=O)(OCC)[C@@H]1C[C@@H](n2cc(-c3ccc(F)cc3F)nn2)ON1C (racemic)	human T-lymphocyte		72 h	CC50	≥ 250 µM
COc1cc2c(cc1OCc1ccccc1F)C1Cc3c(n(CO)c4ccccc34)CN1CC2 (stereo not drawn)	HepG2		20 µM, 24 h	viability	83.6%
